Measurements reported in ChEMBL document CHEMBL4725305, “Optimizing the aryl-triazole of cjoc42 for enhanced gankyrin binding and anti-cancer activity” (Bioorg Med Chem Lett, 2020).
Active and inactive are the calls of the source. No cut-off for these calls is given here.

How the values were obtained:
[1] = target: T1, 26S proteasome non-ATPase regulatory subunit 10 (Homo sapiens) (UniProt O75832); assay: Binding affinity to gankyrin (unknown origin) assessed as increase in melting temperature at 300 uM by thermal shift assay
T1 sequence (whole entry): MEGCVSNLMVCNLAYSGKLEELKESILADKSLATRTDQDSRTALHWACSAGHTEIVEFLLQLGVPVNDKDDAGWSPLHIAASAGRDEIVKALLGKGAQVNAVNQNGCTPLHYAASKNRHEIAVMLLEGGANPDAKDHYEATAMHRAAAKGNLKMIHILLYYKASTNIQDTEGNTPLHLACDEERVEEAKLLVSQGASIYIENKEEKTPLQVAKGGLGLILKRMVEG
How it was run: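 Gankyrin (20 μM) incubated with test compound at 300 μM in protein thermal shift assay; denaturation temperature (T_m) measured and ΔT_m taken relative to protein without ligand. Vehicle control 5% DMSO; cjoc42 at 300 μM as reference control. Each compound tested in triplicate.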

HepG2 = assay: Cytotoxicity against human HepG2 cells assessed as reduction in cell viability incubated for 72 hrs by MTT assay; format: functional, cell-based; conditions: HepG2, 72 h
How it was run: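 Hep3B and HepG2 cells incubated 24 h before drug addition, then exposed to compound for 72 h at 37 °C, 5% CO2; proliferation read by MTT assay and IC50 derived; tested up to 100 μM.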

MDA-MB-231 = assay: Cytotoxicity against human MDA-MB-231 cells assessed as reduction in cell viability incubated for 48 hrs by MTT assay; format: functional, cell-based; conditions: MDA-MB-231, 48 h
How it was run: (§1)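 A549 and MDA-MB-231 cells incubated 24 h before drug addition, then exposed to compound for 48 h at 37 °C, 5% CO2; proliferation read by MTT assay and IC50 derived; tested up to 100 μM.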

Hep3B = assay: Cytotoxicity against human Hep3B cells assessed as reduction in cell viability incubated for 72 hrs by MTT assay
A549 = assay: Cytotoxicity against human A549 cells assessed as reduction in cell viability incubated for 48 hrs by MTT assay; format: functional, cell-based; conditions: A549, 48 h; how it was run: as §1
[2] = target: T1, 26S proteasome non-ATPase regulatory subunit 10 (Homo sapiens); assay: Potency index, ratio of change in melting temperature of Cjoc42 to change in melting temperature of compound for binding affinity to gankyrin (unknown origin) assessed as increase in melting temperature at 300 uM by thermal shift assay
How it was run: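 Gankyrin (20 μM) with compound at 300 μM in thermal shift assay, run in triplicate; ΔT_m of each compound compared with that of cjoc42 (300 μM) tested in parallel as positive control; 5% DMSO vehicle.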

SMILES	Activity [1]	other results
Cc1ccc(S(=O)(=O)OCCCc2cn(-c3cccc(Br)c3)nn2)cc1	Active	–
COC(=O)c1ccccc1-n1cc(CCCOS(=O)(=O)c2ccc(C)cc2)nn1	inactive	–
Cc1ccc(S(=O)(=O)OCCCc2cn(-c3ccc(Cl)cc3)nn2)cc1	Active	–
Cc1ccc(S(=O)(=O)OCCCc2cn(-c3ccc(F)cc3)nn2)cc1	inactive	–
Cc1ccc(S(=O)(=O)OCCCc2cn(-c3nccs3)nn2)cc1	inactive	–
CCc1ccc(-n2cc(CCCOS(=O)(=O)c3ccc(C)cc3)nn2)cc1	inactive	–
Cc1ccc(S(=O)(=O)OCCCc2cn(-c3ccccc3F)nn2)cc1	inactive	–
Cc1ccc(S(=O)(=O)OCCCc2cn(-c3ccc(-c4ccccc4)cc3)nn2)cc1	inactive	–
COc1ccccc1-n1cc(CCCOS(=O)(=O)c2ccc(C)cc2)nn1	Active	–
COC(=O)c1ccc(-n2cc(CCCOS(=O)(=O)c3ccc(C)cc3)nn2)cc1	–	IC50 (HepG2): > 100 µM; IC50 (MDA-MB-231): > 100 µM; IC50 (Hep3B): > 100 µM; IC50 (A549): > 100 µM
COc1ccc(-n2cc(CCCOS(=O)(=O)c3ccc(C)cc3)nn2)cc1	Active	IC50 (HepG2): > 100 µM; IC50 (MDA-MB-231): 72.8 µM; IC50 (Hep3B): > 100 µM; IC50 (A549): 74.6 µM
Cc1ccc(S(=O)(=O)OCCCc2cn(-c3ccccc3C)nn2)cc1	Active	–
Cc1ccc(S(=O)(=O)OCCCc2cn(-c3ccccc3-c3ccccc3)nn2)cc1	Active	–
Cc1ccc(S(=O)(=O)OCCCc2cn(-c3cccc(C)c3)nn2)cc1	Active	–
Cc1ccc(S(=O)(=O)OCCCc2cn(-c3ccccc3C#N)nn2)cc1	inactive	–
COc1ccc(-n2cc(CCCOS(=O)(=O)c3ccc(I)cc3)nn2)cc1	inactive	–
COC(=O)c1ccc(-n2cc(CCCOS(=O)(=O)c3ccc(-c4ccccc4)cc3)nn2)cc1	–	IC50 (Hep3B): 26 µM
Cc1ccc(-n2cc(CCCOS(=O)(=O)c3ccc(C)cc3)nn2)cc1	Active	IC50 (HepG2): > 100 µM; IC50 (MDA-MB-231): 36.6 µM; IC50 (Hep3B): > 100 µM; IC50 (A549): 79.9 µM; Ratio [2]: 3
COc1cccc(-n2cc(CCCOS(=O)(=O)c3ccc(C)cc3)nn2)c1	Active	–
COc1ccc(-n2cc(CCCOS(=O)(=O)c3ccc(-c4ccccc4)cc3)nn2)cc1	inactive	–
N#Cc1cccc(-n2cc(CCCOS(=O)(=O)c3ccc(-c4ccccc4)cc3)nn2)c1	inactive	–
N#Cc1cccc(-n2cc(CCCOS(=O)(=O)c3ccc(I)cc3)nn2)c1	inactive	–
Cc1ccc(S(=O)(=O)OCCCc2cn(-c3ccc(Br)cc3)nn2)cc1	Active	–
Cc1ccc(S(=O)(=O)OCCCc2cn(-c3ccc(I)cc3)nn2)cc1	inactive	–
Cc1ccc(S(=O)(=O)OCCCc2cn(-c3ccc(C(C)C)cc3)nn2)cc1	inactive	–

Second part, led by results:

Activity [1]	SMILES	other results
Active	Cc1ccc(S(=O)(=O)OCCCc2cn(-c3ccc(C(F)(F)F)cc3)nn2)cc1	IC50 (HepG2): 42.6 µM; IC50 (MDA-MB-231): > 100 µM; IC50 (Hep3B): 42.7 µM; IC50 (A549): > 100 µM
inactive	Cc1ccc(S(=O)(=O)OCCCc2cn(-c3ccc(C#N)cc3)nn2)cc1	–
Active	Cc1ccc(S(=O)(=O)OCCCc2cn(-c3cccc(C(F)(F)F)c3)nn2)cc1	–
inactive	Cc1ccc(S(=O)(=O)OCCCc2cn(-c3ccncc3)nn2)cc1	–
Active	Cc1ccc(S(=O)(=O)OCCCc2cn(-c3cccc(C#N)c3)nn2)cc1	IC50 (HepG2): > 100 µM; IC50 (MDA-MB-231): > 100 µM; IC50 (Hep3B): 44.9 µM; IC50 (A549): > 100 µM; Ratio [2]: 6
inactive	Cc1ccc(S(=O)(=O)OCCCc2cn(-c3cccnc3)nn2)cc1	–
inactive	CCc1ccccc1-n1cc(CCCOS(=O)(=O)c2ccc(C)cc2)nn1	–
Active	Cc1ccc(S(=O)(=O)OCCCc2cn(-c3cccc(F)c3)nn2)cc1	IC50 (HepG2): 61.8 µM; IC50 (MDA-MB-231): > 100 µM; IC50 (Hep3B): 82.1 µM; IC50 (A549): > 100 µM; Ratio [2]: 5
inactive	Cc1ccc(S(=O)(=O)OCCCc2cn(-c3ccccn3)nn2)cc1	–
Active	Cc1ccc(S(=O)(=O)OCCCc2cn(-c3ccccc3C(F)(F)F)nn2)cc1	–
Active	CCc1cccc(-n2cc(CCCOS(=O)(=O)c3ccc(C)cc3)nn2)c1	–
